From ChEMBL document CHEMBL1141651, “Discovery of a potent, selective, and orally active proteasome inhibitor for the treatment of cancer” (J Med Chem, 2008)
Blank lines part the entries; values can stand above or below the molecule they belong to. Activity calls are given as the source filed them. The rule behind the calls is not given here.

Legend:
[1] = Inhibition of chymotrypsin-like activity of human erythrocyte 20S proteasome
In short: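 Isolated 20S proteasome purified from human erythrocytes was tested in a fluorimetric kinetic assay of chymotrypsin-like activity. Potency is reported as IC50.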

[2] = Inhibition of bovine alpha chymotrypsin; design: species or system Bos taurus
[3] = Inhibition of chymotrypsin-like activity of human 20S proteasome in Molt4 cells; type: cell-based; details: molt-4
In short: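 Intact human leukemia Molt-4 cells were given the cell-permeable fluorogenic chymotrypsin-like substrate MeOSuc-FLF-AFC, so the read-out also reflects inhibitor cell permeability. Potency is reported as EC50.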

A2780 = test: Cytotoxicity against human A2780 cells; type: functional, cell-based
In short: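 Antiproliferative activity was measured in A2780 ovarian carcinoma cells with a standard colorimetric assay of cell proliferation and viability. Results are expressed as IC50.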

Caspase-7 (Homo sapiens) = Caspase-7 (Homo sapiens) (UniProt P55210); test: Inhibition of human caspase 7 at 10 uM
Caspase-8 (Homo sapiens) = Caspase-8 (Homo sapiens) (UniProt Q14790); test: Inhibition of human caspase 8 at 10 uM
Caspase-9 (Homo sapiens) = Caspase-9 (Homo sapiens) (UniProt P55211); test: Inhibition of human caspase 9 at 10 uM
[4] = biological target: Dipeptidyl peptidase 4 (Homo sapiens) (UniProt P27487); test: Inhibition of human DPP4 at 10 uM
[5] = biological target: Endothelin-converting enzyme 1 (Homo sapiens) (UniProt P42892); test: Inhibition of human ECE1 at 10 uM
[6] = biological target: Neprilysin (Homo sapiens) (UniProt P08473); test: Inhibition of human NEP at 10 uM
Sus scrofa [7] = species: Sus scrofa; test: Inhibition of pig pepsin at 10 uM
[8] = Inhibition of bacterial prolyl oligopeptidase at 10 uM
[9] = biological target: Plasminogen (Homo sapiens) (UniProt P00747); test: Inhibition of human plasmin at 10 uM
Homo sapiens [10] = species: Homo sapiens; test: Inhibition of human chymotrypsin at 10 uM
[11] = Half life in CD1 mouse at 0.8 mg/kg, iv; type: ADME, organism-based; design: dose 0.8 mg/kg, route intravenous; details: in vivo
In short: (§1)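 Female Sprague–Dawley rats and CD-1 mice each received a single iv or oral (po) dose. Terminal half-life and systemic clearance were estimated from plasma exposure over time, alongside AUC0→∞, Vss and absolute oral bioavailability.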

[12] = AUC (0 to infinity) in CD1 mouse at 0.8 mg/kg, iv; type: ADME, organism-based; design: time infinity, dose 0.8 mg/kg, route intravenous; details: plasma
In short: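 CD-1 mice received a single dose by the iv or oral route. AUC from 0 to infinity was reported with terminal half-life, Vss, clearance and absolute oral bioavailability.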

[13] = Volume of distribution at steady state in CD1 mouse at 0.8 mg/kg, iv; type: ADME, organism-based; design: dose 0.8 mg/kg, route intravenous; details: in vivo, read-out: Vdss
In short: (§2)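 Single-dose pharmacokinetics after iv or oral administration in female Sprague–Dawley rats and in CD-1 mice; plasma exposure (AUC0–∞) used to derive steady-state volume of distribution, clearance, terminal half-life and absolute oral bioavailability.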

[14] = Clearance in CD1 mouse at 0.8 mg/kg, iv; type: ADME, organism-based; design: dose 0.8 mg/kg, route intravenous; details: in vivo; in short: as §1
[15] = Half life in CD1 mouse at 4 mg/kg, po; type: ADME, organism-based; design: dose 4 mg/kg, route oral; details: in vivo; in short: as §1
[16] = AUC (0 to infinity) in CD1 mouse at 4 mg/kg, po; type: ADME, organism-based; design: time infinity, dose 4 mg/kg, route oral; details: plasma
[17] = Oral bioavailability in CD1 mouse at 4 mg/kg; type: ADME, organism-based; details: in vivo; in short: as §2
Mus musculus = test: Inhibition of 20S proteasome beta5beta1 subunit binding in human RPMI 8226 cells xenografted mouse; type: functional, organism-based
[18] = biological target: Calpain-1 catalytic subunit (Homo sapiens) (UniProt P07384); test: Inhibition of human calpain 1 at 10 uM
[19] = biological target: Dipeptidyl peptidase 1 (Bos taurus) (UniProt Q3ZCJ8); test: Inhibition of bovine cathepsin C at 10 uM
[20] = biological target: Cathepsin D (Homo sapiens) (UniProt P07339); test: Inhibition of human cathepsin D at 10 uM
[21] = biological target: Cathepsin E (Homo sapiens) (UniProt P14091); test: Inhibition of human cathepsin E at 10 uM
[22] = biological target: Cathepsin G (Homo sapiens) (UniProt P08311); test: Inhibition of human cathepsin G at 10 uM
Cathepsin G = Cathepsin G (Homo sapiens, UniProt P08311); test: Inhibition of human cathepsin G
[23] = biological target: Pro-cathepsin H (Homo sapiens) (UniProt P09668); test: Inhibition of human cathepsin H at 10 uM
[24] = biological target: Procathepsin L (Homo sapiens) (UniProt P07711); test: Inhibition of human cathepsin L at 10 uM
[25] = biological target: Cathepsin S (Homo sapiens) (UniProt P25774); test: Inhibition of human cathepsin S at 10 uM
[26] = biological target: Cathepsin Z (Homo sapiens) (UniProt Q9UBR2); test: Inhibition of human cathepsin Z at 10 uM
Chymase (Homo sapiens) = Chymase (Homo sapiens) (UniProt P23946); test: Inhibition of human chymase at 10 uM
Chymase = Chymase (Homo sapiens, UniProt P23946); test: Inhibition of human chymase
[27] = Inhibition of human chymotrypsin
In short: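 Cross-reactivity was tested against human pancreas α-chymotrypsin using a fluorogenic specific substrate. Results are expressed as IC50.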

[28] = biological target: Coagulation factor VII (Homo sapiens) (UniProt P08709); test: Inhibition of human factor 7a at 10 uM
[29] = biological target: Coagulation factor X (Homo sapiens) (UniProt P00742); test: Inhibition of human factor 10a at 10 uM
[30] = biological target: Protease (Human immunodeficiency virus 1) (UniProt Q9YQ12); test: Inhibition of HIV1 protease at 10 uM
[31] = biological target: Plasma kallikrein (Homo sapiens) (UniProt P03952); test: Inhibition of human plasma kallikrein at 10 uM
[32] = biological target: Interstitial collagenase (Homo sapiens) (UniProt P03956); test: Inhibition of human MMP1 at 10 uM
[33] = biological target: 72 kDa type IV collagenase (Homo sapiens) (UniProt P08253); test: Inhibition of human MMP2 at 10 uM
[34] = biological target: Stromelysin-1 (Homo sapiens) (UniProt P08254); test: Inhibition of human MMP3 at 10 uM
[35] = biological target: Matrilysin (Homo sapiens) (UniProt P09237); test: Inhibition of human MMP7 at 10 uM
[36] = biological target: Neutrophil collagenase (Homo sapiens) (UniProt P22894); test: Inhibition of human MMP8 at 10 uM
[37] = biological target: Macrophage metalloelastase (Homo sapiens) (UniProt P39900); test: Inhibition of human MMP12 at 10 uM
Caspase-1 (Homo sapiens) = Caspase-1 (Homo sapiens) (UniProt P29466); test: Inhibition of human caspase 1 at 10 uM
Caspase-2 (Homo sapiens) = Caspase-2 (Homo sapiens) (UniProt P42575); test: Inhibition of human caspase 2 at 10 uM
Caspase-3 (Homo sapiens) = Caspase-3 (Homo sapiens) (UniProt P42574); test: Inhibition of human caspase 3 at 10 uM
Renin (Homo sapiens) = Renin (Homo sapiens) (UniProt P00797); test: Inhibition of human renin at 10 uM
[38] = biological target: Prothrombin (Homo sapiens) (UniProt P00734); test: Inhibition of human thrombin at 10 uM
[39] = biological target: Tissue-type plasminogen activator (Homo sapiens) (UniProt P00750); test: Inhibition of human TPA at 10 uM
Trypsin (Homo sapiens) = Trypsin (Homo sapiens) (UniProt P07477+P07478+P35030); test: Inhibition of human trypsin at 10 uM; type: protein assay
Homo sapiens [40] = species: Homo sapiens; test: Inhibition of human tryptase at 10 uM
[41] = biological target: Neutrophil elastase (Homo sapiens) (UniProt P08246); test: Inhibition of human neutrophil elastase 2 at 10 uM
Sus scrofa [42] = species: Sus scrofa; test: Inhibition of pig pancreatic elastase 1 at 10 uM
[43] = biological target: Disintegrin and metalloproteinase domain-containing protein 17 (Homo sapiens) (UniProt P78536); test: Inhibition of human TACE at 10 uM
[44] = Metabolic stability in mouse liver microsomes; type: ADME, Microsome
[45] = Metabolic stability in rat liver microsomes; type: ADME, Microsome
[46] = Metabolic stability in dog liver microsomes; type: ADME, Canis lupus familiaris, Microsome
[47] = Metabolic stability in human liver microsomes; type: ADME, Microsome
[48] = Protein binding in mouse plasma; type: ADME, cell-free; details: read-out: PPB (converted)
[49] = Protein binding in rat plasma; type: ADME, cell-free; details: read-out: PPB (converted)
[50] = Protein binding in dog plasma; type: ADME, cell-free, Canis lupus familiaris; details: read-out: PPB (converted)

Sequence of Protease (Human immunodeficiency virus 1) (Q9YQ12 as listed by the source): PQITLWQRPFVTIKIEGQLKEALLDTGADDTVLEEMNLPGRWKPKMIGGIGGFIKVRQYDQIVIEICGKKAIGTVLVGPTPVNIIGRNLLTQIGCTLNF
Sequence of Interstitial collagenase (Homo sapiens) (P03956 whole entry): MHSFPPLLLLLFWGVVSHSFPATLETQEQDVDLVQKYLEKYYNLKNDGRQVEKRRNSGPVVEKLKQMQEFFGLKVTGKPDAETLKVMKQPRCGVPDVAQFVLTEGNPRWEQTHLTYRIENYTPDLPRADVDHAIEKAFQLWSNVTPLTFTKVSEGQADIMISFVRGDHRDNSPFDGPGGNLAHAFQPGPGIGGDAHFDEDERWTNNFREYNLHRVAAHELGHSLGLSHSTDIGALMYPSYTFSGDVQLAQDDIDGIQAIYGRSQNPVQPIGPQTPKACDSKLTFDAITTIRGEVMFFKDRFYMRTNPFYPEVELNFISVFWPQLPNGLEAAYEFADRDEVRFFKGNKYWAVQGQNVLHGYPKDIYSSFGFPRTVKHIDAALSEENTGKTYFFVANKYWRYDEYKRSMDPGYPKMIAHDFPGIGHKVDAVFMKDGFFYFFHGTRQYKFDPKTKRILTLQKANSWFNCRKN
Sequence of Cathepsin S (Homo sapiens) (P25774 115-331 limits assumed): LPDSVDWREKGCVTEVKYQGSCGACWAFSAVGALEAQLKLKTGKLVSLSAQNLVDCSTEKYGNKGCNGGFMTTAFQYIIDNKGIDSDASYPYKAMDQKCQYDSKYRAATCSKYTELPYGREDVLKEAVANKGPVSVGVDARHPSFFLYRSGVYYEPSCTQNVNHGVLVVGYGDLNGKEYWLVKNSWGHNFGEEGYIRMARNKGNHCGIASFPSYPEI
Sequence of Plasminogen (Homo sapiens) (P00747 97-580 limits assumed): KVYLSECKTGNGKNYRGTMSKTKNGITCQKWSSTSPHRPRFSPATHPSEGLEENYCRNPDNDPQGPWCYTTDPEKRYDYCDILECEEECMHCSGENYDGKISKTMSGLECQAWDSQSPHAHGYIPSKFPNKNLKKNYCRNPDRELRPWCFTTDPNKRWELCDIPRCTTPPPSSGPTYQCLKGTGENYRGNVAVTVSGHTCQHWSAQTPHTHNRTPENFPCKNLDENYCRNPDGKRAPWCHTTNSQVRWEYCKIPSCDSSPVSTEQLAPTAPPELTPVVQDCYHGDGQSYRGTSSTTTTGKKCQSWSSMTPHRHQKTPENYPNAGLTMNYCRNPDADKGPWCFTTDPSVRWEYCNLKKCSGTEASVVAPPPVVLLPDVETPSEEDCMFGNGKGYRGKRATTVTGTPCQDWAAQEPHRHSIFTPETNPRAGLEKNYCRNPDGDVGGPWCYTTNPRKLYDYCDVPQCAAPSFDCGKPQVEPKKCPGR
Sequence of Plasminogen (Homo sapiens) (P00747 581-810 limits assumed): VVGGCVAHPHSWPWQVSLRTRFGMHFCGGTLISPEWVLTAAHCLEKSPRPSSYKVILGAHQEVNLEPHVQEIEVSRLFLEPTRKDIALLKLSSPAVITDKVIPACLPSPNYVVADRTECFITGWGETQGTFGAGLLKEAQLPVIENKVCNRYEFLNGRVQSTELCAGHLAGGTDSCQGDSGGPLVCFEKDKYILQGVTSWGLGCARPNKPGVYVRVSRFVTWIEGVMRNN
Sequence of Caspase-2 (Homo sapiens) (P42575 170-325 limits assumed): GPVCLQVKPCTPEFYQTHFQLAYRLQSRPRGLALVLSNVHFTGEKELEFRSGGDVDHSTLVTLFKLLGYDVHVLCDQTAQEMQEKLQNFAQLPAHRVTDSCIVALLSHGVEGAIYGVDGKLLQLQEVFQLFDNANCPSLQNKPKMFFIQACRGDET
Sequence of Caspase-2 (Homo sapiens) (P42575 334-452 limits assumed): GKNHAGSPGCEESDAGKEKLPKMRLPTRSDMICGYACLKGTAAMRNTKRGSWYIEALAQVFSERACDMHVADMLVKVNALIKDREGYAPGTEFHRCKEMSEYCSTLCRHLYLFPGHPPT
Sequence of Stromelysin-1 (Homo sapiens) (P08254 100-477 limits assumed): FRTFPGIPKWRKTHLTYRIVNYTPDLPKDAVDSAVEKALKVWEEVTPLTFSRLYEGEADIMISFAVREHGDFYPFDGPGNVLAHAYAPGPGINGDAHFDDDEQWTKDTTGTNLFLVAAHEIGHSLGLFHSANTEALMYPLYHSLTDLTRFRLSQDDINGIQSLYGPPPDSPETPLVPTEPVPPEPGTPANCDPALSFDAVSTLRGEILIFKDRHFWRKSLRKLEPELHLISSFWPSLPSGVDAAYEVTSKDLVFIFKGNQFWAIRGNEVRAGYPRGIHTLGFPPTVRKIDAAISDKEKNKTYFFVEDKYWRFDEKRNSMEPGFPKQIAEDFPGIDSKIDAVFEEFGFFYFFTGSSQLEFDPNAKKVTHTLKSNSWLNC
Sequence of Chymase (Homo sapiens) (P23946 whole entry): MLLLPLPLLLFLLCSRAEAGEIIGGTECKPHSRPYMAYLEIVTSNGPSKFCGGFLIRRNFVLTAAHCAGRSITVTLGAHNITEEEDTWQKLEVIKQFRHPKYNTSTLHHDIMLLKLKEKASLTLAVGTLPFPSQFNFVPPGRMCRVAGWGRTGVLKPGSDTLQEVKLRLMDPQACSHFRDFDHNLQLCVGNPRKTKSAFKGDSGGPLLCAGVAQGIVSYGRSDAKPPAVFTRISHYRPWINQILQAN
Sequence of Chymase (P23946 whole entry): as above
Sequence of Pro-cathepsin H (Homo sapiens) (P09668 116-335 limits assumed, other chains not shown): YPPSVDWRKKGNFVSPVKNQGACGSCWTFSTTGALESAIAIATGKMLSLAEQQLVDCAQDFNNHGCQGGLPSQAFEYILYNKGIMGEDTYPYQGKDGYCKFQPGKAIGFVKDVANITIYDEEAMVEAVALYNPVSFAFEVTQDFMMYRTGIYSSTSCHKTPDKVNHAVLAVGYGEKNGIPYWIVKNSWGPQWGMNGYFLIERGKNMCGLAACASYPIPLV
Sequence of Neprilysin (Homo sapiens) (P08473 whole entry): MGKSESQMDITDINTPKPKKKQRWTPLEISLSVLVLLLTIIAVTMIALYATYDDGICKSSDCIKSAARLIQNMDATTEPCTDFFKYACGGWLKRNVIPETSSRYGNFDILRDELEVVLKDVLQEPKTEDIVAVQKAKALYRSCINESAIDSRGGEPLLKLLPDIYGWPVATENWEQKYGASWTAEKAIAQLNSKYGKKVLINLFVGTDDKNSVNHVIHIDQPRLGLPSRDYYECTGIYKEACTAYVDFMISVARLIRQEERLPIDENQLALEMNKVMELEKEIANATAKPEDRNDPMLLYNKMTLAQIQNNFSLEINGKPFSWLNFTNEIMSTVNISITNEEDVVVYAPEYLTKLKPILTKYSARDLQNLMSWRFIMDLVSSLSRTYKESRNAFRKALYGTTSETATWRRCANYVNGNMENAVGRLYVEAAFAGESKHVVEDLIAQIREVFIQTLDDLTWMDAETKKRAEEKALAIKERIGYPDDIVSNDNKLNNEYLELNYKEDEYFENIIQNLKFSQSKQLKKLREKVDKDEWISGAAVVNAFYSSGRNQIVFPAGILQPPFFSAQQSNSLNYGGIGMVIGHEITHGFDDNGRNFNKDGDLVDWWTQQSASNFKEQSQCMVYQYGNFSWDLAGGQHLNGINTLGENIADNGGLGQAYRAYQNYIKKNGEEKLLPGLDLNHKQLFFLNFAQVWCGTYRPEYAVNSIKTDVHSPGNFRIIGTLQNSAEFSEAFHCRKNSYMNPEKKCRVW
Sequence of Matrilysin (Homo sapiens) (P09237 whole entry): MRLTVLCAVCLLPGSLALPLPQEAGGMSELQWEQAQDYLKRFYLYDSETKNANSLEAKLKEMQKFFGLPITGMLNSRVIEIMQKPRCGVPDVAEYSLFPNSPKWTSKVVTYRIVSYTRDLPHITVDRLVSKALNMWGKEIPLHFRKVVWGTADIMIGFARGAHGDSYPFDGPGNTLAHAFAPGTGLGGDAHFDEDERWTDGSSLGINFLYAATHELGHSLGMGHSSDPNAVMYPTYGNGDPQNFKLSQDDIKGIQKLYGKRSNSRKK
Sequence of Coagulation factor VII (Homo sapiens) (P08709 61-212 limits assumed): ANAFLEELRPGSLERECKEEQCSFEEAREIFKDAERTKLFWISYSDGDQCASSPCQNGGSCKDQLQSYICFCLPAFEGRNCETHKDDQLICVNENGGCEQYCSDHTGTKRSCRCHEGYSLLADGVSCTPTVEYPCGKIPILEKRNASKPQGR
Sequence of Coagulation factor VII (Homo sapiens) (P08709 213-466 limits assumed): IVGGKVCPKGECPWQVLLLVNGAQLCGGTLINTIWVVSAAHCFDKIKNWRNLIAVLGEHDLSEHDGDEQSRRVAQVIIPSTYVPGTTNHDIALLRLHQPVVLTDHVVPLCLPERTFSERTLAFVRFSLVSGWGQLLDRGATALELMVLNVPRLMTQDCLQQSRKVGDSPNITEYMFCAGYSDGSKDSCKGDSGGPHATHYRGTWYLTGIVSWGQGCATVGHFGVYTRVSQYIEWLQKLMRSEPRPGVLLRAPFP
Sequence of Macrophage metalloelastase (Homo sapiens) (P39900 106-470 limits assumed): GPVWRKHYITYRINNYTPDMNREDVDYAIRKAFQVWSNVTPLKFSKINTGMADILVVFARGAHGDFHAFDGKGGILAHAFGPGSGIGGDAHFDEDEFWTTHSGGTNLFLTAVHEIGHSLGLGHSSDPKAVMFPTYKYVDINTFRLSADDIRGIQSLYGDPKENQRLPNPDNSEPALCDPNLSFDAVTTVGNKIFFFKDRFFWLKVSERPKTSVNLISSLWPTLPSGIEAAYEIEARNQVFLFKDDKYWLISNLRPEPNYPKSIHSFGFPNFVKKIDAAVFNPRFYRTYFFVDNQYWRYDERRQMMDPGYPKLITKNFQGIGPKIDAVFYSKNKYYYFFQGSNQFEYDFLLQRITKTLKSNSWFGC

IC50 [1]: 2.3 nM
IC50 [2]: 280 nM
EC50 [3]: 27 nM
SMILES: CC(C)C[C@H](NC(=O)[C@@H](NC(=O)c1cncc(-c2ccccc2)n1)[C@@H](C)O)B(O)O
IC50 (A2780): 9.8 nM

IC50 [1]: 8.8 nM
IC50 [2]: 460 nM
EC50 [3]: 13000 nM
SMILES: CC(C)C[C@H](NC(=O)[C@@H](NC(=O)c1ncccc1-c1ccccc1)[C@@H](C)O)B(O)O

IC50 [1]: 1.8 nM
IC50 [2]: 270 nM
EC50 [3]: 21 nM
SMILES: CC(C)C[C@H](NC(=O)[C@@H](NC(=O)c1cnc(-c2ccccc2)cn1)[C@@H](C)O)B(O)O
IC50 (A2780): 8.2 nM

IC50 [1]: 0.8 nM
IC50 [2]: 900 nM
EC50 [3]: 16.9 nM
SMILES: CC(C)C[C@H](NC(=O)[C@@H](NC(=O)c1cccc(-c2ccccc2)c1)[C@@H](C)O)B(O)O
IC50 (A2780): 4.8 nM

IC50 [1]: 1.6 nM
IC50 [2]: 500 nM
EC50 [3]: 27 nM
SMILES: CC(C)C[C@H](NC(=O)[C@@H](NC(=O)c1ccc2ccccc2c1)[C@@H](C)O)B(O)O
IC50 (A2780): 5.3 nM

IC50 [1]: 6.8 nM
IC50 [2]: 1300 nM
EC50 [3]: 32 nM
SMILES: CC(C)C[C@H](NC(=O)[C@@H](NC(=O)c1ccc2ccccc2n1)[C@@H](C)O)B(O)O
IC50 (A2780): 20.9 nM

IC50 [1]: 4.6 nM
IC50 [2]: 590 nM
EC50 [3]: 16 nM
SMILES: CC(C)C[C@H](NC(=O)[C@@H](NC(=O)c1csc(-c2ccccc2)n1)[C@@H](C)O)B(O)O
IC50 (A2780): 28 nM

IC50 [1]: 42 nM
EC50 [3]: 1350 nM
SMILES: CC(C)C[C@H](NC(=O)[C@@H](NC(=O)c1cnccn1)[C@@H](C)O)B(O)O

IC50 [1]: 0.9 nM
IC50 [2]: 600 nM
EC50 [3]: 21 nM
SMILES: CC(C)C[C@H](NC(=O)[C@@H](NC(=O)c1ccc(-c2ccccc2)cc1)[C@@H](C)O)B(O)O
IC50 (A2780): 4.9 nM

IC50 [1]: 2 nM
IC50 [2]: 290 nM
EC50 [3]: 18.6 nM
SMILES: CC(C)C[C@H](NC(=O)[C@@H](NC(=O)c1cc(-c2ccccc2)ccn1)[C@@H](C)O)B(O)O
IC50 (A2780): 5.1 nM

inhibition (Caspase-7 (Homo sapiens)): 1%
inhibition (Caspase-8 (Homo sapiens)): -4%
inhibition (Caspase-9 (Homo sapiens)): 0%
inhibition [4]: 1%
inhibition [5]: 26%
inhibition [6]: 9%
inhibition (Sus scrofa [7]): 8%
inhibition [8]: 9%
inhibition [9]: 22%
inhibition (Homo sapiens [10]): 86%
IC50 [1]: 3.8 nM
IC50 [2]: 500 nM
EC50 [3]: 21 nM
half-life [11]: 98 h
AUC(0-inf) [12]: 927 ng·h/mL
Vd [13]: 102 L/kg
clearance [14]: 14.3 mL/min/kg
half-life [15]: 70 h
AUC(0-inf) [16]: 499 ng·h/mL
bioavailability [17]: 11%
inhibition [18]: 0%
inhibition [19]: 5%
inhibition [20]: -1%
inhibition [21]: -3%
inhibition [22]: 96%
IC50 (Cathepsin G): 520 nM
inhibition [23]: 8%
inhibition [24]: 50%
inhibition [25]: 48%
inhibition [26]: 27%
inhibition (Chymase (Homo sapiens)): 95%
IC50 (Chymase): 1190 nM
IC50 [27]: 1220 nM
inhibition [28]: 4%
inhibition [29]: 4%
inhibition [30]: -2%
inhibition [31]: 6%
inhibition [32]: 6%
inhibition [33]: -1%
inhibition [34]: -1%
inhibition [35]: -6%
inhibition [36]: 3%
inhibition [37]: -7%
inhibition (Caspase-1 (Homo sapiens)): 0%
inhibition (Caspase-2 (Homo sapiens)): 1%
inhibition (Caspase-3 (Homo sapiens)): 2%
inhibition (Renin (Homo sapiens)): -1%
inhibition [38]: 2%
inhibition [39]: 1%
inhibition (Trypsin (Homo sapiens)): -1%
inhibition (Homo sapiens [40]): 0%
inhibition [41]: 27%
inhibition (Sus scrofa [42]): -1%
inhibition [43]: 2%
half-life [44]: 21 min
half-life [45]: 16 min
half-life [46]: > 40 min
half-life [47]: 37 min
fraction unbound [48]: 0.049
fraction unbound [49]: 0.069
fraction unbound [50]: 0.058
SMILES: CC(C)C[C@H](NC(=O)[C@H](Cc1ccccc1)NC(=O)c1cnccn1)B(O)O [BORTEZOMIB]
IC50 (A2780): 1.7 nM
Activity (Mus musculus): inactive
